We go through one compound from ChEMBL document CHEMBL3992522, “Antileishmanial Activity of Pyrazolopyridine Derivatives and Their Potential as an Adjunct Therapy with Miltefosine” (J Med Chem, 2017).

Values after ≈ are worked out from the molar mass of the structure shown. Active and inactive are the calls of the source.

Broadly, the CC50 is the concentration giving 50% cytotoxicity. One may read the MIC as the smallest concentration in the dilution series that meets the test's criterion for growth inhibition. As a reminder, the inhibition is the change of the read-out against control, counted positive when it falls. In general, inhibition in vivo refers to the percentage by which the read-out fell short of the control. One may read the CL/F as clearance divided by bioavailability, as obtained after extravascular dosing.

A short description of series [1]: Cytotoxicity against African green monkey Vero cells assessed as reduction in cell viability after 72 hrs by MTT assay. The settings on record: chlorocebus sabaeus. It counts as cell-based. The method, boiled down:
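Vero and J774 cells seeded at 1×10^5 per well for 24 h, then exposed 72 h to seven two-fold dilutions from 500 to 7.81 μM. MTT solution (5 mg/mL stock) added for 2 h at 37 °C, formazan dissolved in DMSO and read at 540 nm. CC50 derived by the Huber and Koella method.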
A general note: Formazan colour is commonly taken as a measure of viable cells.

A short description of series [2]: Selectivity index, ratio of CC50 for mouse J774 cells to IC50 for Leishmania donovani MHOM/IN/80/DD8 amastigote forms infected in mouse J774 cells. It counts as toxicity, cell-based. The settings on record: read-out: Ratio CC50/IC50. Summed up:
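CC50: Vero or J774 cells (1×10^5/well) exposed 72 h to seven two-fold dilutions, 500–7.81 μM; MTT 2 h at 37 °C, formazan in DMSO read at 540 nm. IC50: luciferase-expressing Dd8 amastigotes in J774 macrophages (1:8), 72 h, luminescence, four-parameter Hill fit. SI = CC50/IC50, IC50 mean of three experiments.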

The test system of series [3] is Leishmania donovani. The series is described as follows: Antileishmanial activity against Leishmania donovani MHOM/IN/80/DD8 promastigote forms harboring luciferase gene after 72 hrs by Steady-Glo reagent based two fold dilution assay. To be noted: MHOM/IN/80/DD8, 72 h. Type of series: functional. Summed up: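 Promastigotes or J774-resident amastigotes treated 72 h with six two-fold dilutions from 200 µM down to 6.25 µM. Luciferase RLU fitted by four-parameter Hill non-linear regression to derive the […] inhibitory concentration (MIC).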

For series [4], the system named is Leishmania donovani. The series is described as follows: Antileishmanial activity against Leishmania donovani MHOM/IN/80/DD8 amastigote forms harboring luciferase gene infected in mouse J774 cells at 50 uM up to 72 hrs by Giemsa staining based assay relative to control. It counts as functional. The settings on record: MHOM/IN/80/DD8, J774, 72 h. Summed up:
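J774 macrophages in chamber slides infected with Dd8 promastigotes (1:10 cell:parasite in methods; 1:8 in legend) for 24 h, then treated 48 and 72 h. Cells methanol-fixed, stained with 20% Giemsa. Amastigotes per 100 macrophages counted against untreated infected controls.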

Series [5] can be described thus: Metabolic stability in mouse liver S9 fractions assessed as rate constant for metabolism at 1 mM after 60 mins in presence of NADPH by HPLC method. Type of series: ADME, tissue-based.
In series [6] the test system is Leishmania donovani. The series is described as follows: Antileishmanial activity against Leishmania donovani amastigote forms infected in Balb/c mouse assessed as inhibition of parasitic burden in spleen at 50 mg/kg, ip administered for 5 consecutive days measured 1 week post last treatment by Giemsa staining based assay relative to control. Type of series: functional. The settings on record: 168 h.

The subject of series [7] is Leishmania donovani. The series can be described thus: Antileishmanial activity against Leishmania donovani amastigote forms infected in Balb/c mouse assessed as inhibition of parasitic burden in spleen at 50 mg/kg, ip administered for 5 consecutive days measured up to 7 weeks post treatment by Giemsa staining based assay. Type of series: functional, organism-based.

Series [8] has as its system Mus musculus. The series can be described thus: Restoration of T cell proliferation in Balb/c mouse splenocytes infected with Leishmania donovani amastigote forms at 25 mg/kg, ip co-treated with 5 mg/kg, po miltefosine administered for 5 consecutive days measured on day 7 post last treatment followed by soluble Leishmania donovani promastigote antigen-stimulation for 72 hrs by MTT assay relative to control. It counts as functional. The method, boiled down: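 Splenocytes from treated infected BALB/c mice (day 4 or 7 post-treatment) isolated by Ficoll gradient, plated at 10^5/well in triplicate in phenol red-free RPMI 1640, stimulated with 5 μg/mL SLA for 72 h at 37 °C, 5% CO2. Proliferation read by MTT (0.5 mg/mL), formazan dissolved in DMSO, OD 540 nm.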

In series [9] the test system is Mus musculus. The series can be described thus: Increase in IFN-gamma level in Balb/c mouse splenocytes infected with Leishmania donovani amastigote forms at 25 mg/kg, ip co-treated with 5 mg/kg, po miltefosine administered for 5 consecutive days measured on day 4 post last treatment by sandwich ELISA relative to control. It counts as functional. Summed up: (§1)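 Splenocytes (2×10^6) from treated infected BALB/c mice taken on day 4 or 7 post-treatment. Cultured in phenol-red-free RPMI 1640 with 5 μg/mL soluble L. donovani antigen for 72 h at 37 °C, 5% CO2. Supernatant cytokines measured by sandwich ELISA against a standard curve. Mean ± SD, n = 5 mice per group, three independent experiments.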
In general terms: In an ELISA, binding on a coated surface is turned into a signal by an enzyme label.

Series [10] deals with Mus musculus. The series is described as follows: Increase in TNFalpha level in Balb/c mouse splenocytes infected with Leishmania donovani amastigote forms at 25 mg/kg, ip co-treated with 5 mg/kg, po miltefosine administered for 5 consecutive days measured on day 4 post last treatment by sandwich ELISA relative to control. It counts as functional. The method, boiled down:
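BALB/c mice infected with L. donovani (15 days); treatment for 5 consecutive days, test compound i.p. in 8% DMSO/water, miltefosine oral in TDW; sacrificed day 4 and day 7 post-treatment, n = 5 per group. Splenocytes (2×10^6) cultured 72 h in phenol red-free RPMI 1640 with 5 μg/mL SLA; supernatant cytokines by sandwich ELISA.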

For series [11], the system named is Mus musculus. The series is described as follows: Increase in IFN-gamma level in Balb/c mouse splenocytes infected with Leishmania donovani amastigote forms at 25 mg/kg, ip co-treated with 5 mg/kg, po miltefosine administered for 5 consecutive days measured on day 7 post last treatment by sandwich ELISA relative to control. Type of series: functional. The method, boiled down: as §1

Series [12] deals with Mus musculus. The series can be described thus: Decrease in IL-10 level in Balb/c mouse splenocytes infected with Leishmania donovani amastigote forms at 25 mg/kg, ip co-treated with 5 mg/kg, po miltefosine administered for 5 consecutive days measured on day 4 post last treatment by sandwich ELISA relative to control. It counts as functional. The method, boiled down: as §1

The test system of series [13] is Leishmania donovani. The series is described as follows: Induction of apoptosis in Leishmania donovani MHOM/IN/80/DD8 promastigote forms assessed as late apoptotic cells at 50 uM after 48 hrs by Annexin V-FITC/propidium iodide staining based flow cytometry (reference value: 0.86%). It counts as functional. (In general: A flow cytometer gives signals particle by particle.)

The test system of series [14] is Mus musculus. The series can be described thus: Increase in iNOS mRNA expression level in Balb/c mouse splenocytes infected with Leishmania donovani amastigote forms at 25 mg/kg, ip cotreated with 5 mg/kg, po miltefosine for 5 consecutive days measured on day 4 post last treatment by RT-PCR assay relative to control. Type of series: functional. The method, boiled down: (§2)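 Infected BALB/c mice dosed for 5 consecutive days (test compound i.p. in 8% DMSO, miltefosine oral), n = 5 per group; splenocytes taken day 4 and day 7 post-treatment. Total RNA extracted and iNOS mRNA quantified by real-time PCR, normalized to mouse β-actin, expressed as fold change over uninfected controls.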

The test system of series [15] is Mus musculus. The series can be described thus: Increase in iNOS mRNA expression level in Balb/c mouse splenocytes infected with Leishmania donovani amastigote forms at 25 mg/kg, ip cotreated with 5 mg/kg, po miltefosine for 5 consecutive days measured on day 7 post last treatment by RT-PCR assay relative to control. It counts as functional. Summed up: as §2
Series [16] concerns Leishmania donovani. The series is described as follows: Induction of apoptosis in Leishmania donovani MHOM/IN/80/DD8 promastigote forms assessed as DNA fragmentation at IC50 after 48 hrs by propidium iodide staining based TUNEL assay. It counts as functional. Summed up:
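DNA fragmentation detected by TUNEL under fluorescence and phase-contrast microscopy, with counts of TUNEL-positive cells; three independent experiments.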

Series [17] concerns Leishmania donovani. The series can be described thus: Induction of apoptosis in Leishmania donovani MHOM/IN/80/DD8 promastigote forms assessed as cell rounding at IC50 after 48 hrs by propidium iodide staining based fluorescent microscopic method. It counts as functional.
Series [18] in a line: Apparent clearance in Swiss mouse at 50 mg/kg, po by LC-MS/MS analysis. Type of series: ADME, organism-based. To be noted: in vivo.

For the compound `COc1ccc(C2C3=C(CCC3=O)Nc3c2c(-c2c[nH]c4ccccc24)nn3-c2ccc(Cl)c(Cl)c2)cc1OC` (stereo not drawn), the half-maximal cytotoxic concentration (CC50) at 72 h in series [1] amounted to 438 µM. Further, in series [2], the selectivity ratio worked out at 101. Further, in the series on Leishmania donovani [3], it took 50 µM (≈ 28.6 µg/mL) to inhibit growth (MIC). Also, the inhibition at 50 µM with Leishmania donovani [4] is over 93%. In addition, the k el at 1 h, 1000 µM in series [5] was 0.000217 s⁻¹. For the same compound, the inhibition in vivo at 50 mg/kg in the series with Leishmania donovani [6] is over 93%. Moreover, the inhibition entry with Leishmania donovani [7] was “Active”. The “fold change (FC)” value in the series on Mus musculus [8] is 8.4; with Mus musculus [9] it was 9.1; in the series on Mus musculus [10], 7.4; in the series with Mus musculus [11] it was 8.5; with Mus musculus [14], 11.8; with Mus musculus [15], 8.5. For the same compound, the “inhibition (INH)” value with Mus musculus [12] was determined as 91%. In addition, the Activity in the series on Leishmania donovani [13] was determined as 54.2%. Besides, the outcome in the series with Leishmania donovani [16] and in the series on Leishmania donovani [17] was Active. For the same compound, in series [18], the CL/F is 47.3 mL/min/kg.
